Entries after “also recorded” stand apart in the source; their conditions may differ.
Assays:
[1] = system: HEK-293 cells; experiment: Anti-proliferative MTT assay, non-cancerous HEK-293 cells; format: cell-based; conditions: Homo sapiens, HEK293, 72 h, read-out: HEK-293 IC50
Method in brief: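 HEK-293 cells grown in DMEM with 10% FBS and 1% penicillin/streptomycin, seeded at 2.5 x 10^4 cells/well and allowed 24 h before dosing. Compound (DMSO stock) given at increasing concentrations for 72 h at 37 °C, 5% CO2. MTT (5.4 mg/mL dye solution) was added for 3 h, formazan dissolved in DMSO, and absorbance read at 570 nm. Replicates 6-8; IC50 derived from concentration-response data.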

[2] = target: T1, ANKRA2 (Homo sapiens, UniProt Q9H9E1); experiment: Circular dichroism of ANKRA2; format: binding; conditions: 10 μM ANKRA2, 1-100 μM compound, 25 °C
T1 sequence (Q9H9E1 152-313 limits assumed): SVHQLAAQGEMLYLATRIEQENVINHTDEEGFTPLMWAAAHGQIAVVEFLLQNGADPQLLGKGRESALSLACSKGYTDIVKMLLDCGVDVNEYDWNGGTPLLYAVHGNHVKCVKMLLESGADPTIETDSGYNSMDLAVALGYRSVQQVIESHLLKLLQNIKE
Method in brief: (§1)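 Recombinant His-tagged protein was expressed in E. coli LOBSTR BL21(DE3) (0.5 mM IPTG, 37 °C, 16 h) and Ni-affinity purified. The tag was removed with TEV, followed by a second HisTrap pass and gel filtration if needed. 10 μM protein in 25 mM Tris, 50 mM NaCl, pH 7.4, alone or with 1, 10 or 100 μM compound. Spectra 195–260 nm in a 1 mm quartz cuvette, six accumulations, 25 °C; α-helical content monitored; triplicate samples.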

[3] = target: T2, gankyrin (Homo sapiens, UniProt O75832); experiment: Circular dichroism of gankyrin; format: binding; conditions: 10 μM gankyrin, 1-100 μM compound, 25 °C
T2 sequence (O75832 1-226): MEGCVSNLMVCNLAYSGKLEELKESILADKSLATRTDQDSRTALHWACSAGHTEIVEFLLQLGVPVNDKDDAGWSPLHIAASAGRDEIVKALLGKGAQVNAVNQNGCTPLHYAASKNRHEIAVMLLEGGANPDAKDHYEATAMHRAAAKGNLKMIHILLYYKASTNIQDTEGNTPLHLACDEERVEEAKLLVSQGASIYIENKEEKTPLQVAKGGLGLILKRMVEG
Method in brief: as §1

[4] = system: HuH6 cells; experiment: Cell cycle analysis by flow cytometry in HuH6 cells; format: cell-based; conditions: 3.3 μM, 72 h, vs DMSO
Method in brief: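 HuH6 cells in 10 cm dishes were exposed to test compound or vehicle (0.25% DMSO final) for 72 h. Cells were harvested in cold PBS, normalized, fixed in 70% ethanol at −20 °C overnight, then stained with PI/RNase for 30 min at 37 °C. DNA content was measured by flow cytometry. Mean ± SD, n = 3; one-way ANOVA, P < 0.05 significant.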

[5] = target: T2, gankyrin; experiment: Cellular thermal shift assay; format: cell-based; conditions: HuH6 cells treated at anti-proliferative IC50 for 5 h, 50-65 °C
Method in brief: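 HuH6 cells were exposed to test compound (0.25% DMSO final) or DMSO alone for 5 h, harvested, split into six aliquots and heated at 50, 53, 56, 59, 62 or 65 °C. Lysis was in RIPA with protease/phosphatase inhibitors, 60 min on ice. 15 μg protein was run on reducing SDS-PAGE, transferred to PVDF and probed for gankyrin, with β-actin as reference; HRP secondary and ECL detection.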

[6] = system: Rb, p53 and gankyrin levels in HuH6 cells; experiment: Western blot analysis of TSP levels in HuH6 cells; format: cell-based; conditions: 48 h
Method in brief: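 HuH6 cells in 10 cm dishes were exposed to varying compound concentrations (0.25% DMSO final) or DMSO only for 48 h. Cells were harvested in cold PBS and lysed in RIPA with protease/phosphatase inhibitors, 60 min on ice. 15 μg protein was resolved under reducing conditions, transferred to PVDF and probed for p53, Rb and gankyrin, with cyclophilin as reference; HRP secondaries, ECL detection. Run in duplicate.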

For `COC(=O)c1ccc(C(=O)NCCCNC(=O)c2ccc(C(=O)OC)cc2)cc1` [Compound 10d, Dimethyl 4,4'-((propane-1,3-diylbis(azanediyl))bis(carbonyl))dibenzoate], the IC50 [1] was greater than 50 µM, the “effect on ANKRA2 secondary structure / 3D fold (CD spectra)” value [2] was “no changes in secondary structure content; also recorded: no significant global structure change” and the “effect on gankyrin secondary structure / 3D fold (CD spectra)” value [3] was “reduction in secondary structure content; also recorded: significant loss of gankyrin structural integrity”.
For `COC(=O)c1ccc(NC(=O)CCC(=O)Nc2ccc(C(=O)OC)cc2)cc1` [Compound 13d, Dimethyl 4,4'-(succinylbis(azanediyl))dibenzoate], the “number of cells in the G0-G1 phase” value [4] was “significant increase”, the “number of cells in the S phase” value [4] was “significant decrease” and the “gankyrin thermal stability (CETSA)” value [5] was “bind and thermally stabilize gankyrin”. For the same compound, the IC50 [1] was greater than 50 µM, the “effect on ANKRA2 secondary structure / 3D fold (CD spectra)” value [2] was “no alterations in secondary structure content; also recorded: no significant global structure change” and the “effect on gankyrin secondary structure / 3D fold (CD spectra)” value [3] was “decline in secondary structure content; also recorded: significant loss of gankyrin structural integrity”. For the same compound, the “Rb and p53 levels (western blot)” value [6] was “increase in both Rb and p53 levels” and the “gankyrin levels (western blot)” value [6] was “relatively constant”.
